Source: the EternaBench riboswitch data

System: MS2 coat protein
Test: apparent Kd, MS2 coat protein; higher = weaker binding; RNA-MaP array
Outline: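 Designed RNAs were produced on an Illumina sequencing chip by transcription of sequenced DNA templates. Binding to fluorescently labeled MS2 coat protein (1.5 nM to 3 μM) was measured at room temperature with or without input ligand. The apparent Kd is the median of per-cluster binding-curve fits. Designs were excluded when measured on fewer than 10 clusters.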

[1] = designed as: ON switch for flavin mononucleotide, no ligand
[2] = ligand present: flavin mononucleotide, designed as: ON switch for flavin mononucleotide
[3] = designed as: OFF switch for flavin mononucleotide, no ligand
[4] = ligand present: flavin mononucleotide, designed as: OFF switch for flavin mononucleotide

Sequence: UUAGUGGAACGGAAGGAUAUGAGCCACCCUACAUGAGGAUCACCCAUGUGAGCGUUGGCAGCGCAUCAGAAGGUCCUCCUACGAGU
- apparent Kd [1]: 6.63 nM
- apparent Kd [2]: 5.9 nM

Sequence: GACAUGAGGAUCACCCAUGUGAAGCAUGGUGGGCGCUCGUCCUAGGAUAUCUGCAAGUAGCUAGGAGAGAAGGAGGUAGCCAAA
- apparent Kd [3]: 76.3 nM
- apparent Kd [4]: 57.6 nM

Sequence: AGGAGACGCAAGGAGGAUAUUCAUAUGGUAACAUGAGGAUCACCCAUGUAGUUCUAGUUGGGACUGAAGAAGGCCUUGCUAGCGCA
- apparent Kd [1]: 21.7 nM
- apparent Kd [2]: 11.3 nM

Sequence: GGGAGAAAUGGAGGAUAUAUUAAAGCACAGCUGACAUGAGGAUCACCCAUGUGAAUUAAAGAUGCAUAGAAGGCCAAACUACAA
- apparent Kd [1]: 17.3 nM
- apparent Kd [2]: 11.8 nM

Sequence: UCGGAAAAGAAAGGAUAUCGCAUGGAUUGUUGUCGAGAAGGUUCAAAUCGACAUGAGGAUCACCCAUGUCGAGUCCAUACUCCU
- apparent Kd [1]: 76 nM
- apparent Kd [2]: 53.7 nM

Sequence: CGAAACAUGAGGAUCACCCAUGUGUAGAUCCUGCAAGCAUAUAGAAGGUCGUCACUCCGUCACGCGAAGGAUAUAUUAAGUGCC
- apparent Kd [3]: 210 nM
- apparent Kd [4]: 168 nM

Sequence: GUUGACGAGUCAGGAUAUGAUUAGUGGGAGAAACAGCAACUCACAUGAGGAUCACCCAUGUAUGUUCAGAAGGGACGCCGAUCA
- apparent Kd [3]: 63.9 nM
- apparent Kd [4]: 183 nM

Sequence: GCAAAGAAAGCAGUGUAAACAUGAGGAUCACCCAUGUGAUGGAGAAGGUAUAGGCUGGUCGUAUAUAAGGAUAUCCUAAGCAAA
- apparent Kd [1]: 18.6 nM
- apparent Kd [2]: 17.6 nM

Sequence: GUCGUCACAGGAUAUACAUGAGGAUCACCCAUGUUCCCGUGUAAAUGGGUUGUGUUAGGUAGAAGGGUGCACGC
- apparent Kd [3]: 17.4 nM
- apparent Kd [4]: 27.8 nM

Sequence: GAUGUCAAACAGAAGGAAGACUUGUACAAGGACUUAGGAUAUGUACAUGAGGAUCACCCAUGUGACUAAUGCGGGCCAUAUGAC
- apparent Kd [3]: 15.1 nM
- apparent Kd [4]: 16.9 nM

Sequence: GAGGUAACGUAGAAGGCGAGGGCAAUACCUGUUCGAGGAUAUACUAUUAGACAUGAGGAUCACCCAUGUGGAGAUUGAUCGUCA
- apparent Kd [3]: 241 nM
- apparent Kd [4]: 339 nM

Sequence: CGUUAGCAGUAGAAGGUAGCCGGCAGGUCAGGGCGACCACAUGAGGAUCACCCAUGUCUAUGUUCUAAGGAUAUACUGACCCAA
- apparent Kd [3]: 5.2 nM
- apparent Kd [4]: 5.59 nM

Sequence: AGAGUUAUUGAGAAGGAAACAUUGACAUGAGGAUCACCCAUGUACUUGGCUAAGGAGCCGAGUGUUUAGGAUAUCAUUCAGAUA
- apparent Kd [1]: 25.6 nM
- apparent Kd [2]: 9.33 nM

Sequence: GGUACUCUGUACUAACAUGAGGAUCACCCAUGUAGGCAAACUCAGGAUAUAUUGAACACACCUAGAUAGAAGGGAGUUCGUGAU
- apparent Kd [1]: 11.2 nM
- apparent Kd [2]: 9.66 nM

Sequence: GCACCUAGGUCAGGAUAUCAAAAUGUCAUACAUGAGGAUCACCCAUGUGUCGUUAAGUAACACUGUGAGAAGGGACAACUUGAA
- apparent Kd [3]: 10.3 nM
- apparent Kd [4]: 8.82 nM

Sequence: UAUGGCAACUUAGGAUAUCAAUGCAUCGAUUAUUGAGAAGGAAGAAACAUGAGGAUCACCCAUGUCUCUACAGGGAUAAGGACC
- apparent Kd [3]: 7.38 nM
- apparent Kd [4]: 7.98 nM

Sequence: GGACACGAAGGAUAUACCCAAUGCCUGAGAAAACUCAUGGGACAUGAGGAUCACCCAUGUAGAAGGUCGUUAAA
- apparent Kd [3]: 558 nM
- apparent Kd [4]: 416 nM

Sequence: UCGUGCAGAUAGGAUAUAUAGUCACUGUCGUCUAUAGAAGGAUCUACAUGAGGAUCACCCAUGUAAUGUGAGUC
- apparent Kd [3]: 132 nM
- apparent Kd [4]: 30.6 nM

Sequence: UUUUUAGGACAAGGAUAUUGAAUCGCACAUGAGGAUCACCCAUGUCCUCUGCAUACAGCGGACUUCAAGAAGGUGUCGACCAAU
- apparent Kd [1]: 971 nM
- apparent Kd [2]: 832 nM

Sequence: ACAUGAGGAUCACCCAUGUCUCGGGUGCCGGUUUUUACCUAGAGAAGGUGCGCAACGCUGUCACGCAAGGAUAUCUCACGAACA
- apparent Kd [3]: 231 nM
- apparent Kd [4]: 184 nM

Sequence: UAGGUGCUCUAAGGAUAUUAUACAUGAGGAUCACCCAUGUGGCGACCAAGGGUAGAAGAGGAACUUAAGAAGGUAGAUGUAUAG
- apparent Kd [3]: 43.2 nM
- apparent Kd [4]: 34 nM

Sequence: UAACCCGUGUAGAAGGCAAGCUCCGCGCUGGUCGUCAUCACAUGAGGAUCACCCAUGUGGAAGAUUGAGGAUAUACGCGCGAUG
- apparent Kd [3]: 5.45 nM
- apparent Kd [4]: 7.53 nM

Sequence: AAUAAGAGCUCGGAUACCAGCGAAAACAGGCACAUGAGGAUCACCCAUGUUAACGCACUGCGCCCUUGGCAGCCGCACGUGUGUC
- apparent Kd (designed as: ON switch for theophylline, no ligand): 25.1 nM
- apparent Kd (ligand present: theophylline, designed as: ON switch for theophylline): 12 nM

Sequence: UUAUAGAGAGGAUAUACAUGAGGAUCACCCAUGUUAUUACCAAGCUUGAUGGGUAUGCGUAGAAGGCUCAUGAA
- apparent Kd [3]: 19.1 nM
- apparent Kd [4]: 35 nM

Sequence: UUGAGAGGACAGAAGGUUGGGCUCUUGAUCUACGCGCGCGACAUGAGGAUCACCCAUGUGCUUCCAAAGGAUAUGUCACUCGCA
- apparent Kd [1]: 138 nM
- apparent Kd [2]: 44.8 nM

Sequence: CUGUUUGUUUGGGUCUGUCAAAAGAACGAUACCAGCCGCAUUAUGGGCCCUUGGCAGCGUAGGACAUGAGGAUCACCCAUGUACG
- apparent Kd (designed as: OFF switch for theophylline, no ligand): 18.7 nM
- apparent Kd (ligand present: theophylline, designed as: OFF switch for theophylline): 35.2 nM

Sequence: UUCAUCAACACAGGAUAUUCCGUCACAUGAGGAUCACCCAUGUAGCGCGUAGAUUACGGGCUUUCGAAGAAGGGUGUAAAGUCC
- apparent Kd [1]: 54.2 nM
- apparent Kd [2]: 43.3 nM
